Here are results for 95 compounds from ChEMBL document CHEMBL4513216, “Probing the Open Global Health Chemical Diversity Library for Multistage-Active Starting Points for Next-Generation Antimalarials” (ACS Infect Dis, 2020).

This data set in a line: Toxicity liver stage against HepG2, at 10uM. Type of data set: cell-based. Details: test concentration 10 uM, cell line HepG2-A16-CD81EGFP. The conditions noted are these: human, HepG2-A16-CD81EGFP cells; read-out: INHIBITION
In short, it runs like this:
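Uninfected HepG2-A16-CD81EGFP cells, 3 × 10^3 per well, 1536-well, plated on prespotted compound at 10 μM final, parasite-free screening media added to match infected plates; puromycin 10 μM positive, DMSO 0.5% negative; run in parallel with 48 h PbLuc assay at 37 °C, 5% CO2; viability by CellTiter-Glo luminescence, normalized to controls.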
On to `CNc1cc(C2CN(C(=O)c3cscn3)CCO2)nc(C)n1` (stereo not given), for which the cytotoxicity at 10 µM was determined as 9.49%. For `Cc1ccc2[nH]c(CN(C)Cc3n[nH]c4c3CCC4)nc2c1`, the cytotoxicity at 10 µM was 4.85%. The result for `c1ccc(CN2CCC3(CC2)CCN(c2ccccn2)C3)nc1` reads -128%. The result for `CCc1nc(CN2CCCC(NCc3nc(C)c(C)o3)C2)no1` (stereo not given) reads -12.1%. The result for `CN(C(=O)NCC1(CN2CCOCC2)CCCCC1)C1CC1` reads -1.91%; that for `COc1ccccc1CN1CCc2c(nc(-c3ccccn3)[nH]c2=O)C1`, -19.7%; that for `CC(C)c1noc(CCC(=O)Nc2cc(F)ccc2F)n1`, -15.4%. Turning to `COc1c(C)cnc(CN2CCC(N(C)C(C)C(N)=O)CC2)c1C` (stereo not given), the cytotoxicity at 10 µM was -3.38%. With `CSc1nccc(N2CCC3(CCCN(CC4CC4)C3)C2)n1` (stereo not given) the figure was -10.1%; with `O=C1CO[C@@H]2CN(CC3CCOCC3)C[C@H]2N1Cc1ccncc1`, -139%; with `N#Cc1c(N2CCCN(C3CCOCC3)CC2)nc2ccccn12`, 14.7%. With `CCC(=O)N1CCc2[nH]cnc2C12CCN(CC1CCOC1)CC2` (stereo not given) the figure was -0.264%; with `CCOC[C@H]1CC[C@H]2[C@H](CCN2C(=O)c2cnccn2)O1`, 2.22%. The result for `CCCc1nc2c(c(C)c(C)n2Cc2cccnc2)c(N)c1CC` reads 15%. For the compound `C1CCC(c2nc3c(c(N4CC(N5CCOCC5)C4)n2)CCNCC3)C1`, the cytotoxicity at 10 µM is -10.2%. The result for `Cc1cn2nc(N3CCN(Cc4c(C)noc4C)CC3)sc2n1` reads -8.81%; that for `CC(C)C1CN(S(=O)(=O)N(C)C)CCCN1Cc1ccc(F)cc1` (stereo not given), 5.17%. Take `Nc1cccc(-c2cccc3ccnn23)n1`: the cytotoxicity at 10 µM is -5.74%.

On to `CC1CCC(NCCNC(=O)c2cccs2)CC1` (stereo not given), for which the cytotoxicity at 10 µM was -11.8%. With `CCn1cnnc1CNC(=O)N1CCN(CCc2ccccc2)CC1` the figure was -8.14%; with `Cc1ccc(NC(=O)c2coc(C)n2)c(C)c1`, -4.94%; with `Cc1nc(C)n(CC2CCCCN2CCOc2ccc(C#N)cc2)n1` (stereo not given), -6.79%. In the case of `NC(=O)c1cc(C2CC2)nc2ccc(F)cc12`, the cytotoxicity at 10 µM is 3.87%.

`Cc1nc[nH]c1CNC1CC(=O)N(CCc2cccc(Cl)c2)C1` (stereo not given): the cytotoxicity at 10 µM is -135%. Take `c1ncc2c(n1)CN(Cc1cn3ccsc3n1)CC2`: the cytotoxicity at 10 µM stood at 11.3%. With `CC(C)(C)C(=O)NCCn1ccc(-c2ccncc2)n1` the figure was -26.7%. With `Cc1cc(C(=O)NCc2ccnc(N(C)C)c2)c(C)o1` the figure was -2.43%; with `COCC(=O)NC[C@H]1C[C@@H]2CCN1C[C@@H]2c1cc(-c2cccs2)nn1C`, 1.23%. The result for `NCC1Cc2cc(-c3cncc(C(=O)N4CCCCC4)n3)cc(F)c2O1` (stereo not given) reads -51.8%. For `CC(C)CCN1CCN(C(=O)c2c[nH]c(=O)[nH]2)CC1`, the cytotoxicity at 10 µM was -6.49%.

Consider `CC(C)c1nnsc1CN1CCc2[nH]nc(-c3ccc(Cl)cc3)c2C1`, for which the cytotoxicity at 10 µM was -10.3%. For `CS(=O)(=O)N[C@@H]1CCN(Cc2cccs2)[C@H]1Cc1cccnc1`, the cytotoxicity at 10 µM was -78.5%. With `c1cncc(CN2CC[C@@H]3O[C@H](COCCN4CCCC4)CC[C@@H]32)c1` the figure was -156%. The result for `CS(=O)(=O)c1cccc(C(N)c2ccc(Cl)cc2)c1` (stereo not given) reads -16.1%. Turning to `C[C@@H](O)CNC(=O)c1nc(CC(=O)Nc2cccc(C(F)(F)F)c2)no1`, the cytotoxicity at 10 µM came out at 8.35%. As for `Cc1ccc(C(=O)N2CCN(C(=O)Cc3ccccn3)CC2)c(C)c1`, the cytotoxicity at 10 µM was -4.74%.

As to `O=C(CCn1ccccc1=O)N1CCN(Cc2cccc(Cl)c2)CC1`, the cytotoxicity at 10 µM was -1.97%.

Regarding `CC1CCN(S(=O)(=O)N2CCC(Oc3cnccn3)CC2)CC1`, the cytotoxicity at 10 µM was -2.76%.

Regarding `CC(O)CC(C)(C)CNS(=O)(=O)c1cccc(Cl)c1C#N` (stereo not given), the cytotoxicity at 10 µM was -6.03%. With `Cc1cnc(NC(=O)c2cccc(CN(C)Cc3ncccc3C)c2)s1` the figure was 14.2%.

For `Cn1nc(C(=O)N2CCSCC2)cc1NC(=O)c1ccccc1`, the cytotoxicity at 10 µM is -13.9%. With `COCC(O)CN(C)C(=O)c1cccc(-c2csc(C)n2)c1` (stereo not given) the figure was -3.04%.

Turning to `COc1cc(CN(C)C(=O)NCc2cccc3c2OCO3)ccc1SC`, the cytotoxicity at 10 µM was -6.08%.

For `COCc1nn(C(C)C)c2c1CCN(Cc1nccs1)C2`, the cytotoxicity at 10 µM was 8.42%. The result for `COCC1CCN(Cc2cc(O)c3c(C)ccc(C)c3n2)CC1` reads -6.09%; that for `O=C(CCc1ccccc1)C1CCCN(Cc2cncn2C2CC2)C1` (stereo not given), -7.12%; that for `CC(C)CC(=O)N1CCCn2cnc(CN3CCCC3=O)c2C1`, -6.42%. The result for `CC(=O)N1CCN(C(=O)c2cc(-n3cnnn3)ccc2Cl)CC1` reads 8.32%; that for `O=C1C[C@H]2[C@@H](CCN2Cc2ccccn2)N1CCN1CCOCC1`, -1.45%; that for `CNS(=O)(=O)c1ccc(C)c(C(=O)NCCNc2ncccn2)c1`, -1.87%. With `c1ccc(-n2ncc(CNC3CCc4ncnn4C3)n2)cc1` (stereo not given) the figure was -3.38%. For `CC(=O)N(Cc1ncc(C)o1)C1CCN(CCNC2CCCCC2)C1` (stereo not given), the cytotoxicity at 10 µM came out at 15.4%. The result for `Cc1ccc(CN2CC[C@@H]3O[C@@H](C(=O)N4CCN(C)CC4)C[C@@H]32)cc1` reads -3.62%; that for `CSc1nsc(NC(=O)N2CCc3ccccc3C2)n1`, 11.3%. With `O=C(c1cccnc1SC/C=C/c1ccccc1)N1CC[C@H](O)C1` the figure was -9.66%.

Turning to `COc1cccc(CN2C[C@@H](F)[C@@H](OCc3nc4cnccc4[nH]3)C2)c1`, the cytotoxicity at 10 µM was -1.72%. With `CN1CCN(S(=O)(=O)c2ccc(Sc3nccn3C)nc2)CC1` the figure was 10.2%. Regarding `CC(Cn1cccn1)NCc1csc(-c2ccccc2F)n1` (stereo not given), the cytotoxicity at 10 µM is -7.71%. Regarding `CC(C)Cc1cc(NC(=O)c2ccc[nH]2)n(C)n1`, the cytotoxicity at 10 µM is -6.56%. With `Cc1ccccc1C(=O)N1CC2(COC(C)(C)OC2)C1` the figure was 4.56%. Regarding `CCN(CC)[C@@H]1CN(C(=O)c2ccnnc2)[C@@H]2CCCO[C@H]12`, the cytotoxicity at 10 µM was -146%. With `COc1cccc(CNC(=O)CN2CCCC(Cn3cncn3)C2)c1` (stereo not given) the figure was -18.2%; with `CCc1cnc(N2C[C@@H]3[C@@H](C(=O)NC(C)C)CCS(=O)(=O)[C@@H]3C2)nc1`, -146%; with `O=C(c1cnccn1)N1CCOCC2(CCN(C3CCOCC3)C2)C1` (stereo not given), -7.94%. The result for `O=C1NCCN(CC2CCCCC2)C1CC(=O)N1CCc2n[nH]cc2C1` (stereo not given) reads -3.76%; that for `Cc1cc(Br)ccc1NCC(=O)Nc1cc(C(C)(C)C)no1`, 5.09%; that for `CC(C)C(=O)NCC(=O)N(C)C1CCCN(CCc2ccccc2)C1` (stereo not given), -16.9%.

As for `CCN1CCN(c2ccc(CNC(=O)c3ccc(Cl)o3)cn2)CC1`, the cytotoxicity at 10 µM is -0.433%.

With `Cc1noc(C)c1CN1CCN(C(=O)Cn2cncn2)CC1`, the cytotoxicity at 10 µM was -3.52%. The result for `COCCN(Cc1ccc(F)cc1Cl)C(=O)c1ccc(=O)[nH]n1` reads 0.469%; that for `Cc1nc(N2CCC(C(O)c3nccn3C)CC2)c2c(C)noc2n1` (stereo not given), 7.54%; that for `COc1c(C)cc(S(=O)(=O)NCC2CNCCOC2)cc1C` (stereo not given), -3.53%. The result for `COCCCN1CCC(NC(=O)C2CC2)CC1` reads -5.02%; that for `O=C(NCCCOCC1CCCO1)c1cccnc1N1CCOCC1` (stereo not given), 3.68%; that for `CN(C)Cc1ccccc1CN(C)C(=O)c1ccoc1`, -11.8%. The result for `NC(=O)Cn1c(CO)cnc1SCC(=O)NCc1ccccc1Cl` reads -4.24%.

In the case of `C=C/C=c1\c(=C/C)oc2c(NCc3ccccc3)nc(CC)nc12`, the cytotoxicity at 10 µM came out at 10.4%.

Turning to `O=C([C@H]1CCCO1)N1CCN(Cc2cccnc2)c2ncccc2C1`, the cytotoxicity at 10 µM is 13.2%. With `CN(c1ccncn1)C1CC2(CCN(C(=O)c3ccsc3)C2)C1` (stereo not given) the figure was 4.02%. With `Cc1cc(-c2cnc(NCc3ccc4c(c3)OCO4)nc2C(C)C)on1` the figure was -1.23%; with `Cc1nn(C)c(=O)c2nn(-c3ccc(F)cc3)c(C)c12`, -0.839%.

As to `COC(=O)CCN(C)C(=O)c1csc(Cc2ccccc2F)n1`, the cytotoxicity at 10 µM was 9.38%. The result for `Cc1nc(CSCCC(=O)Nc2cccc(N3CCNC3=O)c2)cs1` reads 5.31%.

Regarding `O=C1OCCN1CCSc1nnnn1CC(F)(F)F`, the cytotoxicity at 10 µM is -41.5%.

With `CC1CCN(CCNC(=O)C2CCN(C(=O)C3CC3)CC2)CC1`, the cytotoxicity at 10 µM was 6.86%. In the case of `Cc1cc2n(n1)CC(CNCc1ccc(-n3cccn3)cc1)CN2` (stereo not given), the cytotoxicity at 10 µM is -2.95%. The result for `Cn1cc(C(=O)N[C@H]2CN(S(C)(=O)=O)[C@@H]3CCCO[C@H]23)cn1` reads -16%; that for `CCCN1CCCN(S(=O)(=O)c2cnc3onc(C)c3c2)CC1`, 1.71%. With `Cc1cc(C)c(S(=O)(=O)Nc2c(C)nc(N3CCCC3)nc2C)cc1C` the figure was 3.62%. With `Cc1nc2ccn(C(C)C)c(=O)c2cc1C(=O)O` the figure was -43.6%; with `C[C@H]1CCCCN1CCCNc1nccc(-c2c[nH][nH]c2=O)n1`, -6.91%; with `CC(C)C(C)(C#N)NC(=O)Cn1cc(C(N)=O)c(-c2ccccc2)n1` (stereo not given), -8.82%. Regarding `COc1ccc(C)cc1NC(=O)c1coc(C)n1`, the cytotoxicity at 10 µM was -7.66%. With `O=C(C1CC1)N1CCc2[nH]cnc2C12CCN(C1CCOCC1)CC2` the figure was -1.16%; with `CC(C)c1nn(C)c(N(C)C)c1CNCCC(=O)NC1CCCCC1`, -2.89%.
